Test results: ChEMBL document CHEMBL5365541, “Designing peptide amphiphiles as novel antibacterials and antibiotic adjuvants against gram-negative bacteria” (Bioorg Med Chem, 2023); call rule not given here
Values after ≈ are worked out from the molar mass of the structure shown. Starred links: 1 amine or outer side, 2 acyl side, 3 side chain; linkers in the order of their positions; H or OH if unused. Non-standard residues stand in square brackets, D forms with d. Residues, ends and D or L forms follow the SMILES beside them. ξ: configuration not given here. X5 = CCCCCCCCCCCCCCCCCCN([C@@H](CCCNC(=N)N)C(=O)[*:2])[*:1]; ξDap = NCC(N)C(=O)O

What was measured:
[1] = tested on: Staphylococcus aureus; assay: Antibacterial activity against methicillin-resistant Staphylococcus aureus 13C incubated for 20 to 24 hrs by broth microdilution method; assay type: functional; details: time 20-24 hrs
Outline: (§1)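 Broth microdilution in MHB: direct colony suspension at 0.5 McFarland diluted to ~10^5 CFU/mL final; peptide stock 1 mg/mL in water at pH 7, serially diluted. Incubated 20-24 h at 37 °C; MIC taken as the lowest concentration inhibiting growth (OD 600 nm, 1% TTC stain); triplicate; vancomycin and gentamicin as positive controls.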

[2] = tested on: Acinetobacter baumannii; assay: Antibacterial activity against Acinetobacter baumannii incubated for 20 to 24 hrs by broth microdilution method; assay type: functional; details: time 20-24 hrs
Outline: (§2)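 Broth microdilution: colonies suspended directly to 1.5×10^8 CFU/mL (0.5 McFarland), then diluted in Mueller–Hinton broth to ~10^5 CFU/mL final. PA stock 1 mg/mL in water, pH 7, serially diluted in MHB. Plates incubated 20–24 h at 37 °C. MIC = lowest concentration inhibiting growth, read as OD600 with optional 1% TTC staining. Triplicate.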

[3] = Self assembly property of the compound assessed as zeta potential at 250 ug/mL at pH 7 measured after 2 hrs; assay type: physicochemical; details: pH 7, 2 h, dose 250 µg/ml
Outline: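 Peptide self-assembled at 1 mg/mL, pH 7, annealed 2 h at 80 °C, and aged overnight. Diluted to 250 µg/mL in water; zeta potential measured at 25 °C.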

[4] = (§3) Cytotoxicity against human HT-29 cells assessed as inhibition of cell growth incubated for 24 hrs at pH 7.4 by MTT assay; assay type: toxicity, cell-based; details: HT-29 cells, pH 7.4
Outline: (§4)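 HT-29 cells in McCoy's 5a with 10% FBS were seeded at 15,000 cells/well and grown 24 h at 37 °C, 10% CO2. Medium then changed to pH 7.4 or pH 6.5 (20 mM MOPS, acidified with HCl). Peptide added in 2-fold dilutions, 7.8–500 µg/mL, for 24 h. Wells washed and given fresh pH 7.4 medium. MTT (12 mM, 10 µL) added for 4 h, then SDS-HCl for 4 h; A570 read.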

[5] = tested on: Escherichia coli; assay: Antibacterial activity against Escherichia coli K12 incubated for 20 to 24 hrs by broth microdilution method; assay type: functional; details: time 20-24 hrs; outline: as §2
[6] = Self assembly property of the compound assessed as formation of micelles at 1 mg/ml incubated overnight by transmission electron microscopy; assay type: physicochemical
Outline: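 Samples were dissolved at 2 mM in water, pH 7, and left at room temperature overnight. Applied to copper grids for 5 min, blotted, and negatively stained with NanoVan for 30 s. Imaged by TEM at 120 kV.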

[7] = tested on: Staphylococcus aureus; assay: Antibacterial activity against methicillin-resistant Staphylococcus aureus JE2 incubated for 20 to 24 hrs by broth microdilution method; assay type: functional; details: time 20-24 hrs; outline: as §1
[8] = tested on: Staphylococcus aureus; assay: Ratio of MIC for methicillin-resistant Staphylococcus aureus JE2 at pH 5.5 to MIC for methicillin-resistant Staphylococcus aureus JE2 at pH 7.0
[9] = Retention time of the compound by RP-HPLC analysis; assay type: physicochemical
Outline: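 Reverse-phase HPLC, linear gradient 0–100% acetonitrile in water with 0.1% TFA over 20 min; retention time recorded.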

[10] = tested on: Escherichia coli; assay: Ratio of MIC for Escherichia coli K12 at pH 5.5 to MIC for Escherichia coli K12 at pH 7.0
[11] = (§5) Cytotoxicity against human HT-29 cells assessed as inhibition of cell growth incubated for 24 hrs at pH 6.5 by MTT assay; assay type: toxicity, cell-based; details: HT-29 cells, pH 6.5; outline: as §4
[12] = tested on: HT-29; assay: as §3; assay type: toxicity, cell-based; details: ht-29, pH 7.4, 24 h, time 24 hrs; outline: as §4
[13] = tested on: HT-29; assay: as §5; assay type: toxicity, cell-based; details: ht-29, pH 6.5, 24 h, time 24 hrs; outline: as §4

SMILES	MIC [1] [µg/mL]	MIC [2] [µg/mL]	Activity [3] [mV]	IC50 at 24 h [4] [µg/mL]	MIC [5] [µg/mL]	Activity [6]	MIC [7] [µg/mL]	Ratio [8]	Retention_time [9] [min]	Ratio [10]	IC50 at 24 h [11] [µg/mL]	Activity [12]	Activity [13]
CCCCCCCCCCCCCCCCCCN[C@@H](CCCNC(=N)N)C(=O)N[C@@H](CCCNC(=N)N)C(=O)NC(CN)C(=O)NC(CN)C(=O)NC(CN)C(=O)O (some centres not stated) (H-[X5]R[ξDap][ξDap][ξDap]-OH)	16 (≈ 19 µM)	32 (≈ 38 µM)	30.1	117 (≈ 139 µM)	32 (≈ 38 µM)	Active	32 (≈ 38 µM)	> 1	14.6	> 1	81.7 (≈ 97.1 µM)	–	–
CCCCCCCCCCCCCCCCCCN[C@@H](C)C(=O)N[C@@H](C)C(=O)NC(CN)C(=O)NC(CN)C(=O)NC(CN)C(=O)O (some centres not stated)	64 (≈ 95.4 µM)	64 (≈ 95.4 µM)	10.3	–	32 (≈ 47.7 µM)	Active	32 (≈ 47.7 µM)	> 1	15.9	> 1	–	Non-Toxic	Non-Toxic
